One test concerns NCI-H460. Description: cells. In kind it is functional, cell-based. Conditions: Homo sapiens, NCI-H460, 72 h; call rule not given here.
The next test deals with CAPAN-1. The test is described as follows: cells. Format: functional, cell-based. Conditions: Homo sapiens, CAPAN-1, 72 h.
A further test deals with A-431. The test is described as follows: cells. Format: functional, cell-based. Conditions: Homo sapiens, A-431, 72 h.
In another test the test system is HeLa. Description: cells. Format: functional, cell-based. Conditions: Homo sapiens, 72 h.
The next test relates to HT-29. Description: Antiproliferative activity against human HT-29 cells after 72 hrs by SRB assay. In kind it is functional, cell-based. Conditions: HT-29, 72 h. A general note: Sulforhodamine B stains cellular protein and so reports cell mass.
A further test concerns DU-145. The test is described as follows: cells. In kind it is functional, cell-based. To be noted: Homo sapiens, DU-145, 72 h.
A further test relates to HepG2. The test is described as follows: Antiproliferative activity against human HepG2 cells after 72 hrs by SRB assay. In kind it is functional, cell-based. Conditions: HepG2, 72 h.
For the next test, the system named is A2780. Description: cells. Conditions: Homo sapiens, A2780, 72 h. Format: functional, cell-based.
Test [1] can be described thus: cells. Format: functional, cell-based. To be noted: Homo sapiens, A2780/DX, 72 h.
A short description of test [2]: cells. To be noted: Homo sapiens, MINO, 72 h. In kind it is functional, cell-based.
The nature of test [3]: cells. Format: functional, cell-based. To be noted: Homo sapiens, 72 h.
In test [4] the test system is JeKo-1. Description: cells. Format: functional, cell-based. Conditions: Homo sapiens, JeKo-1, 72 h.
Another test has as its system U2932. The test is described as follows: cells. Conditions: Homo sapiens, U2932, 72 h. Format: functional, cell-based.
Test [5] concerns L-428. Description: cells. In kind it is functional, cell-based. To be noted: Homo sapiens, L-428, 72 h.
Test [6] concerns DG-75. The test is described as follows: cells. Conditions: Homo sapiens, DG-75, 72 h. In kind it is functional, cell-based.
The subject of the next test is NB-4. The test is described as follows: cells. Format: functional, cell-based. Conditions: Homo sapiens, NB-4, 72 h.
Test [7] in a line: Antiproliferative activity against human Mino cells at 10 uM after 72 hrs by MTT assay relative to control. In kind it is functional. (In general: Tetrazolium dyes change colour on reduction, which living cells bring about.)
The subject of test [8] is JeKo-1. Description: Antiproliferative activity against human JeKo1 cells at 10 uM after 72 hrs by MTT assay relative to control. In kind it is functional.
Test [9] concerns OCI-Ly3. The test is described as follows: Antiproliferative activity against human OCI-LY3 cells at 10 uM after 72 hrs by MTT assay relative to control. Format: functional.
Test [10] has as its system L-428. Description: Antiproliferative activity against human L428 cells at 10 uM after 72 hrs by MTT assay relative to control. In kind it is functional.
The test system of test [11] is KM-H2. Description: Antiproliferative activity against human KM-H2 cells at 10 uM after 72 hrs by MTT assay relative to control. In kind it is functional.
Test [12] has as its system DG-75. The test is described as follows: Antiproliferative activity against human DG75 cells at 10 uM after 72 hrs by MTT assay relative to control. In kind it is functional.
Test [13] can be described thus: cells. Format: functional, cell-based. To be noted: Homo sapiens, 72 h. The source holds these as a separate data set.
A short description of test [14]: cells. In kind it is functional, cell-based. To be noted: Homo sapiens, MM487, 72 h.
The subject of test [15] is OCI-Ly3. The test is described as follows: cells. To be noted: Homo sapiens, OCI-Ly3, 72 h.
For test [16], the system named is KM-H2. The test is described as follows: cells. To be noted: Homo sapiens, KM-H2, 72 h.
In another test the test system is MM473. Description: animal or person. Conditions: Mus musculus, MM473, iv, read-out: INH.
For the next test, the target named is Histone deacetylase 1 (Homo sapiens, UniProt Q13547). Description: Inhibition of HDAC1 (unknown origin) using RHKK(Ac)AMC as substrate after 1 to 2 hrs by fluorescence assay.
A further test concerns the target Histone deacetylase 2 (Homo sapiens, UniProt Q92769). Description: Inhibition of HDAC2 (unknown origin) using RHKK(Ac)AMC as substrate after 1 to 2 hrs by fluorescence assay.
Another test deals with Histone deacetylase 4 (Homo sapiens, UniProt P56524). Description: Inhibition of HDAC4 (unknown origin) using fluorogenic substrate after 1 to 2 hrs by fluorescence assay. The method, boiled down:
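Purified HDAC4 preincubated with compound (10 concentrations from 10 µM, triplicate, final 1% DMSO) in 50 mM Tris-HCl pH 8.0, 137 mM NaCl, 2.7 mM KCl, 1 mM MgCl2, 1 mg/ml BSA. Class 2a trifluoroacetyl-lysine fluorogenic substrate added and incubated 1–2 h at 30 °C. Developer with TMP269 stops the reaction; fluorescence read at ex 360/em 460 at plateau. Activity is relative to DMSO, and IC50 comes from a sigmoidal fit.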

Test [17] deals with Protein deacetylase HDAC6 (Homo sapiens, UniProt Q9UBN7). Description: Inhibition of HDAC6 (unknown origin) using RHKK(Ac)AMC as substrate after 1 to 2 hrs by fluorescence assay.
Test [18] has as its target Polyamine deacetylase HDAC10 (Homo sapiens, UniProt Q969S8). Description: Inhibition of HDAC10 (unknown origin) using RHKK(Ac)AMC as substrate after 1 to 2 hrs by fluorescence assay.

This passage reports IC50, Activity and inhibition in vivo results from ChEMBL document CHEMBL4251569, “Camptothecin-psammaplin A hybrids as topoisomerase I and HDAC dual-action inhibitors” (Eur J Med Chem, 2018).

One may read the IC50 as the concentration at which inhibition is half-maximal. Read a low IC50 as inhibition by little substance.

Sequence of Polyamine deacetylase HDAC10 (Q969S8 whole entry): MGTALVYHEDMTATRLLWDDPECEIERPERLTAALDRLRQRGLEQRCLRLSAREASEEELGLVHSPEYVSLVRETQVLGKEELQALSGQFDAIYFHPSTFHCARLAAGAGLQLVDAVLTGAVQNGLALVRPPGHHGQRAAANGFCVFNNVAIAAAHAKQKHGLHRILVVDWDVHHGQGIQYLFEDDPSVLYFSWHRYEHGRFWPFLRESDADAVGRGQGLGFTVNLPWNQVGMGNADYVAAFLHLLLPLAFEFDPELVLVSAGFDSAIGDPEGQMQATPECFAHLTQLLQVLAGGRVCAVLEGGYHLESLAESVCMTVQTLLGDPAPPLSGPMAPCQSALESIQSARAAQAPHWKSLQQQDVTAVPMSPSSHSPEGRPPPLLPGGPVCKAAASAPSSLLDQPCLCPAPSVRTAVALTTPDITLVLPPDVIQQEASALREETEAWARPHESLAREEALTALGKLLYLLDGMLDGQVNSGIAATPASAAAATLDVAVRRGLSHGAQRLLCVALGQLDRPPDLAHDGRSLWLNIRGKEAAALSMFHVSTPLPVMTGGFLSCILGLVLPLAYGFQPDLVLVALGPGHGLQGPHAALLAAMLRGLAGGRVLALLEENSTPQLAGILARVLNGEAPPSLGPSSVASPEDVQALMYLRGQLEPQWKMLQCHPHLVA
Sequence of Histone deacetylase 2 (Q92769 whole entry): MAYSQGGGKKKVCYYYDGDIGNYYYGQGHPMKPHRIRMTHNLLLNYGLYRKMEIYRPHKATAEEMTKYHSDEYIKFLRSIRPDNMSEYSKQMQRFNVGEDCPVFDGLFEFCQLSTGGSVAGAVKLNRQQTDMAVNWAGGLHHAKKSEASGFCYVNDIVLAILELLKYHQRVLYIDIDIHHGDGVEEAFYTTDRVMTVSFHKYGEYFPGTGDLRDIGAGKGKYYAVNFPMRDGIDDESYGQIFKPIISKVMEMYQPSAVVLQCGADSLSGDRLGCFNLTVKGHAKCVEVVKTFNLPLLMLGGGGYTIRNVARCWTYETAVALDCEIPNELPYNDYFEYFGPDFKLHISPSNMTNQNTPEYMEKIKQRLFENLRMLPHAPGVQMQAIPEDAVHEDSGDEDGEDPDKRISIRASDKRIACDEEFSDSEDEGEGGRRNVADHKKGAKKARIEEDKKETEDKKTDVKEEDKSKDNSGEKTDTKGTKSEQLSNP
Sequence of Histone deacetylase 1 (Q13547 whole entry): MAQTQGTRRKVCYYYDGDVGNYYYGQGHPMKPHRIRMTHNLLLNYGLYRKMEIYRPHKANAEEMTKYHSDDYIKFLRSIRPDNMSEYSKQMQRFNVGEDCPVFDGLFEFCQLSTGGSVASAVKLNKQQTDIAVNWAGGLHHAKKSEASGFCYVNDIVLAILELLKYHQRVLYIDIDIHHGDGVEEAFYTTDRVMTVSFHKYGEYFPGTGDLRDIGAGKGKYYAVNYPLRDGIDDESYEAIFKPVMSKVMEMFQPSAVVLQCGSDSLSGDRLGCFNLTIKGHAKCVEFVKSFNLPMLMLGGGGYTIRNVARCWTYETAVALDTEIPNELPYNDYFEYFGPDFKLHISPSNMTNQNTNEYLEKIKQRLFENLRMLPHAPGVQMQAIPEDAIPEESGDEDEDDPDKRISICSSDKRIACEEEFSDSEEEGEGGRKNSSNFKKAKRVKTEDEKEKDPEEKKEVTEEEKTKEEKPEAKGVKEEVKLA
Sequence of Histone deacetylase 4 (P56524 whole entry): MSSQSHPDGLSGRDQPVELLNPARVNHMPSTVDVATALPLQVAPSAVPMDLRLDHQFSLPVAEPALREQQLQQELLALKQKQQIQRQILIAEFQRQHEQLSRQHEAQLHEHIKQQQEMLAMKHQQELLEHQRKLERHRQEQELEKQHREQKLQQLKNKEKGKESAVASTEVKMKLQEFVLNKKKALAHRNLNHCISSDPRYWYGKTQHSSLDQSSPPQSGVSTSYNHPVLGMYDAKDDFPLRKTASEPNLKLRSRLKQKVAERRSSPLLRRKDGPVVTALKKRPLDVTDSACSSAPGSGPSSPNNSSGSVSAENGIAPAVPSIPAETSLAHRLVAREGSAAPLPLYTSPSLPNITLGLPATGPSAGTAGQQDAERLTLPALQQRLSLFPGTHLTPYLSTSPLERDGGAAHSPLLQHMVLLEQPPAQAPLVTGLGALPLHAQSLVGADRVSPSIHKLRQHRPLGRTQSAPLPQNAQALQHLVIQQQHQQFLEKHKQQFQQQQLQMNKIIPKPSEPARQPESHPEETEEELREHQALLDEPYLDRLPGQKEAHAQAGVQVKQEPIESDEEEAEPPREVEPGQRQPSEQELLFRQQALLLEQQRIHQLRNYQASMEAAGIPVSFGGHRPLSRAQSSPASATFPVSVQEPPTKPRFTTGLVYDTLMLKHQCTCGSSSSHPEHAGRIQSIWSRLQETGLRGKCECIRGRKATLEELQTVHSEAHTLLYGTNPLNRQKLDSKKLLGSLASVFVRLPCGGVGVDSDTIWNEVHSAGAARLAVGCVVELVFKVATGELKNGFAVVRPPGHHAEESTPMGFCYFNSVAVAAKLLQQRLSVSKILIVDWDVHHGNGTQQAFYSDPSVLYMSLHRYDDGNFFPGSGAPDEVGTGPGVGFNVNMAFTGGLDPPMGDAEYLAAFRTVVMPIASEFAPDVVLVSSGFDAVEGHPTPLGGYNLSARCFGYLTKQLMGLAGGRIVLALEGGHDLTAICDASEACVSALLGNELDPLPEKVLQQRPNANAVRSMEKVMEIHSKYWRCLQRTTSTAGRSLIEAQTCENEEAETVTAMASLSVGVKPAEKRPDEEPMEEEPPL
Sequence of Protein deacetylase HDAC6 (Q9UBN7 whole entry): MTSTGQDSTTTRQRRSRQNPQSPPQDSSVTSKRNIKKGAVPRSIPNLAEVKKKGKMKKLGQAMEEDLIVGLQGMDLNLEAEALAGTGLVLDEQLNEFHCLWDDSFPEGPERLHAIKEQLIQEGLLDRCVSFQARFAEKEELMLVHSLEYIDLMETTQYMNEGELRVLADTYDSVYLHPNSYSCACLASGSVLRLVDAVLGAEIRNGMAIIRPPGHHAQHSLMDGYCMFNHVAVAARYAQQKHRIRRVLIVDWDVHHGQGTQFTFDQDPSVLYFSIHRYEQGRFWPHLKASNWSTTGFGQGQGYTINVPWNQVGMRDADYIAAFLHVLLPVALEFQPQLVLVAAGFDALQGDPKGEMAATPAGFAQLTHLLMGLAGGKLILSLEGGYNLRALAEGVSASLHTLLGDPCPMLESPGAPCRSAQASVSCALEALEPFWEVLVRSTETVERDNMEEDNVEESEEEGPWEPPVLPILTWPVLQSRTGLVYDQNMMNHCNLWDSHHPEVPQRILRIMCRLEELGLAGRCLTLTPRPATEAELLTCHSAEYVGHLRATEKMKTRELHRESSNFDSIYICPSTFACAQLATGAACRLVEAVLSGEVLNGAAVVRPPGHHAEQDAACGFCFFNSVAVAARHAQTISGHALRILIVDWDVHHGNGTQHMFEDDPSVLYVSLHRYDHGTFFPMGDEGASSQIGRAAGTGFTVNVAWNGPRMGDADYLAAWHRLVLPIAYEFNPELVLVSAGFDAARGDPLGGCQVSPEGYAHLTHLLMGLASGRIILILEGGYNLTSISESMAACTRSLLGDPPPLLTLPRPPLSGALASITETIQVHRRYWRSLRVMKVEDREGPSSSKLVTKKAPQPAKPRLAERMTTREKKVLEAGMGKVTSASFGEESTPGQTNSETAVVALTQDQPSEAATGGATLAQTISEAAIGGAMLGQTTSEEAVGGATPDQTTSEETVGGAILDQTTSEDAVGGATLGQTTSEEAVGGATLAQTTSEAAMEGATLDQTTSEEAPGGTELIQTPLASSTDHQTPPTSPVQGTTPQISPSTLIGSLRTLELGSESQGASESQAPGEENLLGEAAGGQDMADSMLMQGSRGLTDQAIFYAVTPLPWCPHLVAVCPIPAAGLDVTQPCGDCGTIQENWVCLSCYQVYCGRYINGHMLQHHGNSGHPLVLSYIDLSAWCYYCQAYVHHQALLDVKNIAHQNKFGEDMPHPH

For the compound `CCc1c2c(nc3ccc(OC(=O)N4CCC(N5CCCCC5)CC4)cc13)-c1cc3c(c(=O)n1C2)COC(=O)[C@]3(O)CC` [IRINOTECAN], the IC50 amounted to 2400 nM in the test on NCI-H460; 1500 nM in the test on CAPAN-1; 4100 nM with A-431; 5800 nM in the test with HeLa; 4800 nM in the test with HT-29; 2800 nM in the test on DU-145. In addition, the IC50 in the test with HepG2 is 4000 nM; in the test with A2780, 3800 nM; in the test “cells [1]”, 20100 nM; in “cells [2]”, above 10000 nM; in the test “cells [3]” it was 740 nM; in the test on JeKo-1 [4], above 10000 nM. Further, the IC50 in the test with U2932 was 4400 nM; with L-428 [5], above 10000 nM; in the test with DG-75 [6], above 10000 nM; in the test on NB-4 it was 1000 nM; in the test “cells [13]”, 10000 nM; in “cells [14]”, 9400 nM. Further, the IC50 in the test on OCI-Ly3 [15] and in the test with KM-H2 [16] was above 10000 nM each time. In addition, the Activity in test [7] is given as 36%; in the test on JeKo-1 [8], 48%; with OCI-Ly3 [9], 0%; in the test with L-428 [10], 0%; with KM-H2 [11], 12%; in the test with DG-75 [12] it was 0%. Besides, the inhibition in vivo at 20 mg/kg in the test with MM473 was 37%.

As to `CC[C@@]1(O)C(=O)OCc2c1cc1n(c2=O)Cc2c-1nc1ccc(O)cc1c2/C=N/OCCCCCC(=O)NCCSSCCNC(=O)/C(Cc1ccc(O)c(Br)c1)=N\O`, the IC50 with NCI-H460 was 880 nM; in the test with CAPAN-1 it was 200 nM; on Histone deacetylase 1 it was 253 nM; at Histone deacetylase 2, 410 nM; at Histone deacetylase 4 it was “Not Active”; in test [17], 1490 nM. This compound also came in with an IC50 in test [18] of 9.12 nM.

In the case of `CC[C@@]1(O)C(=O)OCc2c1cc1n(c2=O)Cc2c-1nc1ccccc1c2/C=N/OCCCCCC(=O)NCCSSCCNC(=O)/C(Cc1ccc(O)cc1)=N\O`, the IC50 was 220 nM in the test with NCI-H460; 75 nM with CAPAN-1; 310 nM with A-431; 580 nM in the test on HeLa; 460 nM with HT-29; 190 nM in the test on DU-145. Moreover, the IC50 in the test with HepG2 was 610 nM; in the test with A2780, 290 nM; in “cells [1]”, 1600 nM.
